Consider 20 compounds from ChEMBL document CHEMBL1157505, “Design and in vitro characterization of highly sst2-selective somatostatin antagonists suitable for radiotargeting” (J Med Chem, 2008).

Active and inactive are the calls of the source. The rule behind the calls is not given here.

Holding throughout (assay type): functional, cell-based
For assay [1], the target named is T1, Somatostatin receptor type 2 (Homo sapiens, UniProt P30874). Briefly: Antagonist activity at T7 epitope tagged human cloned sst2 expressed in HEK293 cells assessed as intracellular calcium release upto 10 uM. Put shortly:
(§1)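 HEK-sst2 cells seeded on poly-D-lysine, cultured 1 day, loaded with Fluo-4NW dye (assay buffer HBSS/20 mM HEPES, 2.5 mM probenecid) 30 min 37 °C plus 30 min RT. Analogues alone up to 10 μM, or [Tyr3]-octreotide with 100-fold excess analogue; fluorescence (ex 485/em 520 nm) recorded 60 s at RT; percentage of ionomycin (25 μM) maximum over baseline; ≥3 experiments in triplicate.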

For assay [2], the target named is T1, Somatostatin receptor type 2. Briefly: Antagonist activity at T7 epitope tagged human cloned sst2 expressed in HEK293 cells assessed as [Tyr3]octreotide-induced intracellular calcium release upto 10 uM. Summed up: as §1
On the technique in general: A change in cytosolic calcium serves as a functional read-out for many receptors and channels.

The target is the same in assay [3]. Briefly: Antagonist activity at T7 epitope tagged human cloned sst2 receptor expressed in HEK293 cells assessed as inhibition of [Tyr3]octreotide-induced receptor internalization upto 10 uM. Summed up: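 Surface T7-tagged sst2 on HEK-sst2 cells labelled with anti-T7 antibody 2 h RT in DMEM-LH, then cells exposed 30 min at 37 °C to analogue (alone up to 10 μM or with [Tyr3]-octreotide), fixed in 3% paraformaldehyde, probed with HRP anti-mouse IgG, ABTS read at OD405; surface receptor as % of untreated; mean ± SEM, three experiments in duplicate.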

T1 sequence (P30874 whole entry): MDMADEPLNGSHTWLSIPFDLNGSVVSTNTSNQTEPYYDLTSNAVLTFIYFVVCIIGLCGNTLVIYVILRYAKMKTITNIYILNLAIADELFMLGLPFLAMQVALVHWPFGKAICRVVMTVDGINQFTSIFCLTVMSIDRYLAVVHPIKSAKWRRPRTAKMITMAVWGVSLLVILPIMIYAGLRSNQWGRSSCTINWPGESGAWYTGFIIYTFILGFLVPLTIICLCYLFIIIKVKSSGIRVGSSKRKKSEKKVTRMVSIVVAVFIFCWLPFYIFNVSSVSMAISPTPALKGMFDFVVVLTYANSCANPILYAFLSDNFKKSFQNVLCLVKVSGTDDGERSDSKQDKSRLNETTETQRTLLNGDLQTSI

In the case of `C[C@@H](O)[C@@H]1NC(=O)[C@H](CCCCN)NC(=O)[C@@H](Cc2c[nH]c3ccccc23)NC(=O)[C@H](Cc2ccc(NC(N)=O)cc2)NC(=O)[C@H](NC(=O)[C@H](N)Cc2ccc(Cl)cc2)CSSC[C@@H](C(=O)N[C@@H](Cc2ccc3ccccc3c2)C(N)=O)NC1=O`, the result in assay [1] was inactive. The outcome in assay [2] and in assay [3] was Active.
Consider `C[C@@H](O)[C@@H]1NC(=O)[C@H](CCCCN)NC(=O)[C@@H](Cc2c[nH]c3ccccc23)NC(=O)[C@H](Cc2ccc(NC(N)=O)cc2)NC(=O)[C@H](NC(=O)[C@H](N)Cc2ccc(Cl)cc2)CSSC[C@@H](C(=O)N[C@@H](CC2CCCCC2)C(N)=O)NC1=O`, for which, in assay [1], the result was inactive.
The same measure, in the same setting: under `C[C@@H](O)[C@@H]1NC(=O)[C@H](CCCCN)NC(=O)[C@@H](Cc2ccc(NC(N)=O)cc2)NC(=O)[C@H](Cc2ccc(O)cc2)NC(=O)[C@H](NC(=O)[C@H](N)Cc2ccc(Cl)cc2)CSSC[C@@H](C(=O)N[C@@H](Cc2ccc3ccccc3c2)C(N)=O)NC1=O` stands “inactive”.
Take `C[C@@H](O)[C@@H]1NC(=O)[C@H](CCCCN)NC(=O)[C@@H](Cc2c[nH]c3ccccc23)NC(=O)[C@H](Cc2ccc(NC(N)=O)cc2)NC(=O)[C@H](NC(=O)[C@H](N)Cc2ccc(Cl)cc2)CSSC[C@@H](C(=O)N[C@H](Cc2ccc(NC(N)=O)cc2)C(=O)NCC(=O)O)NC1=O`: the outcome in assay [1] was inactive.
Consider `C[C@@H](O)[C@@H]1NC(=O)[C@H](CCCCN)NC(=O)[C@@H](Cc2c[nH]c3ccccc23)NC(=O)[C@H](Cc2ccc(NC(N)=O)cc2)NC(=O)[C@H](NC(=O)[C@@H](Cc2ccc(Cl)cc2)NC(=O)CN2CCN(CC(=O)O)CCN(CC(=O)O)CCN(CC(=O)O)CC2)CSSC[C@@H](C(=O)N[C@@H](Cc2ccc3ccccc3c2)C(N)=O)NC1=O`, for which the result in assay [1] was inactive. Also, the outcome in assay [2] and in assay [3] was Active.
On to `C[C@@H](O)[C@@H]1NC(=O)[C@H](CCCCN)NC(=O)[C@@H](Cc2c[nH]c3ccccc23)NC(=O)[C@H](Cc2ccc(NC(N)=O)cc2)NC(=O)[C@H](NC(=O)[C@H](N)Cc2ccc(Cl)cc2)CSSC[C@@H](C(=O)N[C@@H](Cc2ccc(NC(N)=O)cc2)C(N)=O)NC1=O`, for which, in assay [1], the result was inactive.
Consider `C[C@@H](O)[C@@H]1NC(=O)[C@H](CCCCN)NC(=O)[C@@H](Cc2ccc(NC(N)=O)cc2)NC(=O)[C@H](Cc2ccc(O)cc2)NC(=O)[C@H](NC(=O)[C@@H](Cc2ccc(Cl)cc2)NC(=O)CN2CCN(CC(=O)O)CCN(CC(=O)O)CCN(CC(=O)O)CC2)CSSC[C@@H](C(=O)N[C@@H](Cc2ccc3ccccc3c2)C(N)=O)NC1=O`, for which the result in assay [1] was inactive. The outcome in assay [2] and in assay [3] was Active.
As to `C[C@@H](O)[C@@H]1NC(=O)[C@H](CCCCN)NC(=O)[C@@H](Cc2c[nH]c3ccccc23)NC(=O)[C@@H](N(C)C(=O)c2ccccc2)NC(=O)[C@H](NC(=O)[C@H](N)Cc2ccc(Cl)cc2)CSSC[C@@H](C(=O)N[C@@H](Cc2ccc3ccccc3c2)C(N)=O)NC1=O`, the outcome in assay [1] was inactive.
With `C[C@@H](O)[C@@H]1NC(=O)[C@H](CCCCN)NC(=O)[C@@H](Cc2c[nH]c3ccccc23)NC(=O)[C@H](Cc2ccc(NC(N)=O)cc2)NC(=O)[C@H](NC(=O)[C@@H](Cc2ccc(Cl)cc2)NC(=O)CCOCCOCCOCCNC(=O)CN2CCN(CC(=O)O)CCN(CC(=O)O)CCN(CC(=O)O)CC2)CSSC[C@@H](C(=O)N[C@@H](Cc2ccc3ccccc3c2)C(N)=O)NC1=O`, the result in assay [1] was inactive. In assay [3], the outcome was Active.
Consider `C[C@@H](O)[C@@H]1NC(=O)[C@H](CCCCN)NC(=O)[C@@H](Cc2ccc(NC(N)=O)cc2)NC(=O)[C@H](Cc2ccc(NC(=O)[C@@H]3CC(=O)NC(=O)N3)cc2)NC(=O)[C@H](NC(=O)[C@H](N)Cc2ccc([N+](=O)[O-])cc2)CSSC[C@@H](C(=O)N[C@@H](Cc2ccc3ccccc3c2)C(N)=O)NC1=O`, for which the result in assay [1] was inactive.
In the case of `CONC(=O)Nc1ccc(C[C@@H]2NC(=O)[C@H](NC(=O)[C@H](N)Cc3ccc(Cl)cc3)CSSC[C@@H](C(=O)N[C@@H](Cc3ccc4ccccc4c3)C(N)=O)NC(=O)[C@H]([C@@H](C)O)NC(=O)[C@H](CCCCN)NC(=O)[C@@H](Cc3c[nH]c4ccccc34)NC2=O)cc1`, the result in assay [1] was inactive.
On to `C[C@@H](O)[C@@H]1NC(=O)[C@H](CCCCN)NC(=O)[C@@H](Cc2c[nH]c3ccccc23)NC(=O)[C@H](Cc2ccc(NC(N)=O)cc2)NC(=O)[C@H](NC(=O)[C@H](N)Cc2ccc(Cl)cc2)CSSC[C@@H](C(=O)N[C@H](Cc2ccc(NC(N)=O)cc2)C(N)=O)NC1=O`, for which the result in assay [1] was inactive.
On to `CC(=O)N[C@H](Cc1ccc([N+](=O)[O-])cc1)C(=O)N[C@@H]1CSSC[C@@H](C(=O)N[C@H](Cc2ccc(O)cc2)C(N)=O)NC(=O)[C@H]([C@@H](C)O)NC(=O)[C@H](CCCCN)NC(=O)[C@@H](Cc2c[nH]c3ccccc23)NC(=O)[C@H](Cc2ccc(O)cc2)NC1=O`, for which the outcome in assay [1] was inactive. Besides, the outcome in assay [3] was Active.
For the compound `C[C@@H](O)[C@@H]1NC(=O)[C@H](CCCCN)NC(=O)[C@@H](Cc2c[nH]c3ccccc23)NC(=O)[C@H](Cc2ccc(NC(N)=O)cc2)NC(=O)[C@H](NC(=O)[C@H](N)Cc2ccc(Cl)cc2)CSSC[C@@H](C(=O)N[C@@H](Cc2ccc(NC(=O)[C@@H]3CC(=O)NC(=O)N3)cc2)C(N)=O)NC1=O`, the outcome in assay [1] was inactive.
Still for that read-out and setting: under `CC(C)C[C@@H]1NC(=O)[C@H](NC(=O)[C@H](N)Cc2ccc(Cl)cc2)CSSC[C@@H](C(=O)N[C@@H](Cc2ccc3ccccc3c2)C(N)=O)NC(=O)[C@H]([C@@H](C)O)NC(=O)[C@H](CCCCN)NC(=O)[C@@H](Cc2c[nH]c3ccccc23)NC1=O` stands “inactive”.
Turning to `C[C@@H](O)[C@@H]1NC(=O)[C@H](CCCCN)NC(=O)[C@@H](Cc2c[nH]c3ccccc23)NC(=O)[C@H](Cc2ccc(NC(=O)NO)cc2)NC(=O)[C@H](NC(=O)[C@H](N)Cc2ccc(Cl)cc2)CSSC[C@@H](C(=O)N[C@@H](Cc2ccc3ccccc3c2)C(N)=O)NC1=O`, the result in assay [1] was inactive.
The same measure, in the same setting: under `C[C@@H](O)[C@@H]1NC(=O)[C@H](CCCCN)NC(=O)[C@@H](Cc2c[nH]c3ccccc23)NC(=O)[C@H](Cc2ccc(NC(N)=O)cc2)NC(=O)[C@H](NC(=O)[C@@H](Cc2ccc(Cl)cc2)NC(N)=O)CSSC[C@@H](C(=O)N[C@@H](Cc2ccc3ccccc3c2)C(N)=O)NC1=O` stands “inactive”.
On the same count and under the same terms, the entry for `C[C@@H](O)[C@@H]1NC(=O)[C@H](CCCCN)NC(=O)[C@H](Cc2c[nH]c3ccc(F)cc23)NC(=O)[C@H](Cc2ccc(NC(N)=O)cc2)NC(=O)[C@H](NC(=O)[C@H](N)Cc2ccc(Cl)cc2)CSSC[C@@H](C(=O)N[C@@H](Cc2ccc3ccccc3c2)C(N)=O)NC1=O` is “inactive”.
For the compound `C[C@@H](O)[C@@H]1NC(=O)[C@H](CCCCN)NC(=O)[C@@H](Cc2c[nH]c3ccccc23)NC(=O)[C@H](N(C)C(=O)c2ccccc2)NC(=O)[C@H](NC(=O)[C@H](N)Cc2ccc(Cl)cc2)CSSC[C@@H](C(=O)N[C@@H](Cc2ccc3ccccc3c2)C(N)=O)NC1=O`, in assay [1], the outcome was inactive. The outcome in assay [3] was Active.
For `C[C@@H](O)[C@@H]1NC(=O)[C@H](CCCCN)NC(=O)[C@@H](Cc2ccc(NC(N)=O)cc2)NC(=O)[C@H](Cc2ccc(O)cc2)NC(=O)[C@H](NC(=O)[C@H](N)Cc2ccc([N+](=O)[O-])cc2)CSSC[C@@H](C(=O)N[C@@H](Cc2ccc3ccccc3c2)C(N)=O)NC1=O` the same measures were “inactive” and “Active”.
